This experiment relates to subcutaneous Hepa1-6 liver cancers. The experiment in a line: Subcutaneous Hepa1-6 liver cancers, 747 combined with low-dose sorafenib. Format: in vivo, mouse. The following applies: sorafenib low dose 10 mg/kg. The method, boiled down:
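Hepa1-6 cells (1.5 × 106) injected into right flank; mice randomized at ~0.5 cm tumors. Test compound given i.p. daily (0.5% HPMC/0.2% Tween), alone or with sorafenib 10 mg/kg intragastric. Volume = 1/2a × b². End-point paraffin sections stained for F4/80, Arg-1 and cleaved caspase-3 (primary overnight at 4 °C, HRP secondary 1 h at 37 °C, DAB). Sorted intratumoral CD8+ T cells analysed by qRT-PCR normalized to GAPDH/L32.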

Consider `CNC(=O)c1cc(Oc2ccc(NC(=O)Nc3ccc(Cl)c(C(F)(F)F)c3)cc2)ccn1` [sorafenib], for which the “therapeutic effect on subcutaneous tumors” value is recorded as “no efficacy”.

Values taken from paper PMC5552238 (EBioMedicine, 2017).
